{"source": "ChEMBL document CHEMBL1127292", "about": "“Inhibition of myeloperoxidase release from rat polymorphonuclear leukocytes by a series of azachalcone derivatives” (J Med Chem, 1994)", "data": [{"organism": "Rattus norvegicus", "assay": "Ability to inhibit N-formyl-methionyl-leucyl-phenylalanine (fMLP)-stimulated release of myeloperoxidase (MPO) from rat polymorphonuclear leukocytes (PMN).", "assay_type": "functional", "procedure,_shortened": "(§1)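 Peritoneal PMN were taken from Harlan Sprague-Dawley rats (150-250 g), with >90% viability by trypan blue and >90% PMN by Wright-Giemsa stain. Cells in suspension (2 × 10^7 cells/mL) were stimulated with 0.1 μM fMLP for 30 min at 37 °C in the presence of test agent. MPO in the supernatant was measured by MPO-catalyzed oxidation of o-dianisidine.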", "units": {"IC50": "µM"}, "values": [{"smiles": "O=C1c2ccccc2-c2ccc(-c3cccnc3)cc21", "IC50": "> 100"}, {"smiles": "O=C(/C=C/c1ccncc1)c1cccs1", "IC50": 30}, {"smiles": "O=C(c1ccccc1)c1cccc(-c2cccnc2)c1", "IC50": "> 100"}, {"smiles": "O=C(/C=C/c1ccncc1)c1cccc(Cl)c1", "IC50": 69}, {"smiles": "O=C1c2ccccc2-c2cccc(-c3cccnc3)c21", "IC50": "> 100"}, {"smiles": "CSc1ccc(C(=O)/C=C/c2ccncc2)cc1", "IC50": 33}, {"smiles": "O=C(/C=C/c1ccncc1)c1ccco1", "IC50": 50}, {"smiles": "O=C(c1ccccc1)c1ccc2ncccc2c1", "IC50": "> 100"}, {"smiles": "CC(C)(C)c1ccc(C(=O)/C=C/c2ccncc2)cc1", "IC50": 47}, {"smiles": "O=C(/C=C/c1ccncc1)c1ccc(C(F)(F)F)cc1", "IC50": 204}, {"smiles": "COc1cc(C(=O)CCc2ccncc2)cc(OC)c1OC", "IC50": "> 100"}, {"smiles": "COc1cc(C(=O)/C=C/c2ccncc2)cc(OC)c1OC", "IC50": 7}, {"smiles": "CN(C)c1cccc(C(=O)/C=C/c2ccncc2)c1", "IC50": 19}, {"smiles": "O=C(/C=C/c1ccncc1)c1cccc(C(F)(F)F)c1", "IC50": 41}, {"smiles": "COc1cc(C(O)/C=C/c2ccncc2)cc(OC)c1OC", "note": "(stereo not drawn)", "IC50": "> 100"}, {"smiles": "O=C(C#Cc1ccncc1)c1ccccc1", "IC50": 16}, {"smiles": "N#Cc1cccc(C(=O)/C=C/c2ccncc2)c1", "IC50": 85}, {"smiles": "O=c1cc(-c2cccnc2)oc2ccccc12", "IC50": "> 100"}, {"smiles": "N#Cc1ccc(C(=O)/C=C/c2ccncc2)cc1", "IC50": 123}, {"smiles": "O=C(c1ccccc1)c1ccccc1-c1cccnc1", "IC50": "> 100"}, {"smiles": "O=C(/C=C/c1ccncc1)c1ccccc1", "IC50": 49}, {"smiles": "O=C(c1ccccc1)c1ccc(-c2cccnc2)cc1", "IC50": "> 100"}, {"smiles": "CO/N=C(\\C=C\\c1ccncc1)c1cc(OC)c(OC)c(OC)c1", "IC50": "> 100"}, {"smiles": "COc1cc(C(=O)/C=C/c2ccccn2)cc(OC)c1OC", "IC50": 18}, {"smiles": "O=C(/C=C/c1ccncc1)c1ccc(Cl)cc1", "IC50": 60}, {"smiles": "COc1cc(C(=O)/C=C/c2cccnc2)cc(OC)c1OC", "IC50": 30}, {"smiles": "COc1cc(C(=O)/C=C/c2cc[n+](C)cc2)cc(OC)c1OC", "IC50": "> 50"}, {"smiles": "Cc1cccc(C(=O)/C=C/c2ccncc2)c1", "IC50": 39}, {"smiles": "COc1cc(C(=O)/C(C)=C/c2ccncc2)cc(OC)c1OC", "IC50": "> 100"}, {"smiles": "COc1cc(C(=O)/C=C(\\C)c2ccncc2)cc(OC)c1OC", "IC50": "> 100"}, {"smiles": "CN(C)c1ccc(C(=O)/C=C/c2ccncc2)cc1", "IC50": 11}, {"smiles": "C(=C\\c1noc2ccccc12)/c1ccncc1", "IC50": "> 100"}]}, {"organism": "Rattus norvegicus", "assay": "Tested for ability at 50 uM to inhibit N-formyl-methionyl-leucyl-phenylalanine (fMLP) stimulated release of Myeloperoxidase (MPO) from rat polymorphonuclear leukocytes (PMN)", "assay_type": "functional", "procedure,_shortened": "as §1", "units": {"inhibition at 50 µM": "%"}, "values": [{"smiles": "COc1cc(/C=C\\C(=O)c2ccncc2)cc(OC)c1OC", "inhibition at 50 µM": 28}]}]}
